CFTR F508del cor: F508del CFTR correction, initial screen, CFBE line, single point; CFBE cells, YFP halide quenching; stimulated with forskolin plus potentiator P3; % fluorescence drop versus neutral controls; activity (quench increase), % at 7.58 µM; actives 0.36% (n = 350,000);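 active = mean added fluorescence quench of at least 8% versus neutral control, with both replicates also reaching 8%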;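 also: cells transiently co-express mutant CFTR-F508del with the halide-sensitive YFP; corrector assay measuring rescue of mutant channel to the surface after 24 h compound exposure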
FGF22 binding: binders of human FGF22 protein, primary screen, FGF22 synaptogenesis inhibitor project, biophysical, thermal shift, single point; Fibroblast growth factor 22 (Homo sapiens), Q9HCT0; recombinant FGF22 thermal shift, SYPRO orange fluorescence; percent of sucrose octasulfate shift, DMSO zero; activity (Tm shift, normalised), % at 9.99 µM; actives 1.5% (n = 340,000);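 active = mean Tm shift, scaled 0 neutral to 100 positive control, at about 1.3% or above, every replicate too, limit read from the data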
ERAP1 inh: human ERAP1 aminopeptidase inhibitors, primary screen, biochemical, single point, plate reader. inhibition, % at 10.7 µM. AID 652197, 2013. recombinant ERAP1, Leu-AMC fluorescence, 60 min. actives 0.15% (n = 340,000);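 active = mean replicate inhibition of at least 30%, or all replicates individually reaching that 30% level; inactive = mean below 30% and not every replicate reaching it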
DENV2 CPE rescue: inhibitors of DENV2 cytopathic effect, primary screen, cell-based, plate reader, single concentration | AID 651640, 2012 | CPE inhibition, % at 9.99 µM | DENV2-infected cells, cytopathic effect rescue | actives 1.7% (n = 350,000); in the data active = CPE inhibition above about 20%, passing the limit was not always enough; tested in BHK-21 cells
E-sel inducer: E-selectin induction in HUVECs, primary screen, imaging, HUVEC, immunofluorescence imaging, single point | P16581 | normalized: neutral wells 0, TNF-alpha wells 100 | activation, % at 7.58 µM | actives 0.37% (n = 260,000);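 active = mean E-selectin-positive cell signal at least 10% of the positive control, reached in at least 60% of replicates, without over 20% cell loss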
Target sequence (P16581 whole entry, looked up): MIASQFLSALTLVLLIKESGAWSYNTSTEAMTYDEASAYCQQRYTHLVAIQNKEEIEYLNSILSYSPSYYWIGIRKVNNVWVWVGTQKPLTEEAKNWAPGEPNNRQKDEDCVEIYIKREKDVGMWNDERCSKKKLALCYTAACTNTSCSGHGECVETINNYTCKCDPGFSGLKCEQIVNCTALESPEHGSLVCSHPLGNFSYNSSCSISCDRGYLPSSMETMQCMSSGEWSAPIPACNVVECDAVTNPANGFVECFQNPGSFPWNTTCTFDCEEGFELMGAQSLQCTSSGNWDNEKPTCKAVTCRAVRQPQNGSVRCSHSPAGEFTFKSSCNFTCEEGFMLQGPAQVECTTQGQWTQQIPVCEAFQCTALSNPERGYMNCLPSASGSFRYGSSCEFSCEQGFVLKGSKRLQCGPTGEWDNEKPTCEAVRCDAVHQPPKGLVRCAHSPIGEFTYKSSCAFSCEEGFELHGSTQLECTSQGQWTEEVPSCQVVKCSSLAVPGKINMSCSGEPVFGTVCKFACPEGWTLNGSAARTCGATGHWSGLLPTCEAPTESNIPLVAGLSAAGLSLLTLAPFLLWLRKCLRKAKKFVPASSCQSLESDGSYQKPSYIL
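Test system: HUVEC; input: 3,000 HUVEC/well; measured by: immunofluorescence imaging; read-out: % PE-positive cells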
A number is an active result; i = inactive; ? = inconclusive; nt = no result shown. Compounds with a hit are over-represented: about 3.7% of the library has one in this group of screens.

SMILES | CFTR F508del cor | FGF22 binding | ERAP1 inh | DENV2 CPE rescue | E-sel inducer
N#Cc1ccc(OCC(=O)N/N=C(\CCC(=O)O)c2cccs2)cc1 | i | 43 | i | i | nt
S=C1NCCN1CC1CCN(CCCC2CCCC2)CC1 | i | i | i | 72 | i
COc1cccc(NC(=O)CCCN2C(=O)C3CC=CCC3C2=O)c1 (stereo not drawn) | i | i | i | i | nt
C[C@H]1CN([C@@H](C)CO)C(=O)Cc2cc(NC(=O)Nc3ccc4c(c3)OCO4)ccc2O[C@H]1CN(C)S(C)(=O)=O | i | i | i | i | i
Cc1ccc(S(=O)(=O)N(C)C[C@H]2OCCCC[C@@H](C)Oc3ccc(NC(=O)NC(C)C)cc3C(=O)N([C@@H](C)CO)C[C@@H]2C)cc1 | i | nt | i | i | i
C[C@@H]1CN([C@H](C)CO)C(=O)Cc2cc(NC(=O)CCCCCC(=O)Nc3ccccc3N)ccc2O[C@@H]1CN(C)Cc1ccc(Cl)c(Cl)c1 | i | i | i | 84.2 | i
Cc1noc(C)c1NC(=O)Nc1ccc2c(c1)C(=O)N([C@@H](C)CO)C[C@@H](C)[C@@H](CN(C)C(=O)Nc1ccc(C(F)(F)F)cc1)O2 | i | i | i | 32 | i
CS(=O)(=O)Nc1ccc2c(c1)[C@H]1C[C@@H](CC(=O)N3CCc4ccccc4C3)O[C@H](CO)[C@H]1O2 | i | i | i | i | i
CN1C(=O)c2cc(NC(=O)C3CCCCC3)ccc2OC[C@@H]2O[C@H](CC(=O)NC3CCCC3)CC[C@H]21 | i | i | nt | i | i
C[C@H](CO)N1C[C@H](C)[C@@H](CN(C)C(=O)Nc2ccc(C(F)(F)F)cc2)Oc2ccc(N(C)C)cc2CC1=O | i | i | i | nt | i
Cc1cc(C([O-])=C(C(=S)Nc2ccc(F)cc2)[n+]2ccccc2)c(C)n1-c1ccc(F)cc1 | i | i | i | i | i
O=[N+]([O-])c1cc([N+](=O)[O-])c(Oc2ccc(F)cc2)cc1NN1CCCCC1 | i | i | i | i | i
COc1ccc(S(=O)(=O)Nc2cccc3c2O[C@@H](CN(C)S(=O)(=O)c2cccs2)[C@@H](C)CN([C@@H](C)CO)C3=O)cc1 | i | i | i | i | i
O=C(CSc1nc2ccccc2c(=O)n1-c1ccc(SC(F)F)cc1)Nc1ccc(N2CCOCC2)cc1 | i | 43 | i | i | nt
O=C(NC1CCCCC1)[C@@H]1[C@@H](CO)[C@@H]2Cn3c(cccc3=O)[C@H]1N2Cc1cccnc1 | nt | i | i | 136 | i
C[C@H]1CN([C@@H](C)CO)C(=O)c2cccc(NC(=O)Nc3cccc4ccccc34)c2O[C@H]1CN(C)Cc1ccc(C(=O)Nc2ccccc2N)cc1 | i | i | i | ? | i
C[C@H](CO)N1C[C@H](C)[C@H](CN(C)Cc2ccc(Cl)c(Cl)c2)Oc2c(NC(=O)NC3CCCCC3)cccc2C1=O | i | i | i | i | nt
COCC(=O)Nc1ccc2c(c1)OC[C@H](C)N(Cc1ccccc1F)C[C@H](C)[C@H](OC)CN(C)C2=O | i | i | i | i | i
CC(=O)c1sc(NC(=O)c2oc3ccc(F)cc3c2C)nc1C | i | i | i | 21.4 | nt
Cn1c(SCc2ccc(Cl)cc2)nnc1C1CC1 | i | i | i | i | nt
NC(=N\N=Cc1ccccc1)/C(N)=N/N=Cc1ccccc1 | i | 44 | i | i | i
O=C(c1cc2ccccc2[nH]1)N1O[C@@H]2C=C[C@H]1C2 | i | i | i | i | nt
Cc1[nH]c2ccc(C(=O)N3CCN(c4ccccc4Cl)CC3)cc2c1C | i | i | i | i | nt
O=C(NCc1ccco1)C1CC(c2ccc(Cl)cc2)=NO1 (stereo not drawn) | i | 43.0 | i | i | nt
O=C(C[C@H]1CC[C@H](NC(=O)Nc2cc(F)ccc2F)[C@@H](CO)O1)NCCCN1CCOCC1 | i | i | i | i | i
SMILES | CFTR F508del cor | FGF22 binding | ERAP1 inh | DENV2 CPE rescue | E-sel inducer
CCC(C)NC(=O)c1nc2c(nnn2Cc2ccccc2Cl)c(=O)[nH]1 (stereo not drawn) | i | 43.3 | i | i | nt
CCC(=O)NCCCNc1nc2c(C)cccc2cc1C#N | i | 43 | i | i | nt
Cc1noc(C)c1NC(=O)N(C)C[C@H]1Oc2ccc(NC(=O)c3ccncc3)cc2C(=O)N([C@H](C)CO)C[C@@H]1C | i | i | i | i | 365
C[C@@H]1CN([C@@H](C)CO)C(=O)Cc2cc(NC(=O)CCCCCC(=O)Nc3ccccc3N)ccc2O[C@@H]1CN(C)Cc1ccc(Cl)c(Cl)c1 | i | i | i | i | i
COc1ccc(NC(=O)Nc2ccc3c(c2)C(=O)N([C@@H](C)CO)C[C@H](C)[C@H](CN(C)C(=O)Cc2ccccc2)OCCCC[C@H](C)O3)cc1 | i | i | i | 21 | i
O=C(Nc1ccc2ccccc2c1)C(C1CC1)n1c(=O)c(-c2cc3ccccc3[nH]2)nc2ccccc21 (stereo not drawn) | i | i | nt | 46.9 | i
